{"data": "Assay results from different studies", "Oprd1": "Delta-type opioid receptor (Oprd1, Rattus norvegicus, UniProt P33533)", "CTSB": "Cathepsin B (CTSB, Homo sapiens, UniProt P07858)"}
{"Compound": "OC[C@H]1CNCCN1C[C@@H]1CCCN1C[C@H](CC1CCCCC1)N1CCN(CCC23CC4CC(CC(C4)C2)C3)[C@H](Cc2ccc(O)cc2)C1", "target": "Oprd1", "test": "ligand displacement, radioligand", "conditions": "0.5 µM, 2 h, pH 7.5, cell membranes", "endpoint": "remaining binding", "result": "96.1%"}
{"Compound": "COc1cc(Cl)c(C(=O)N[C@@H](CN[C@H]2CC[C@@H](N)CC2)Cc2ccc(C#N)cc2)cc1-c1ccc(CN[C@H](C)c2ccc(C)cc2)o1", "target": "MAP kinase-activated protein kinase 3 (MAPKAPK3, Homo sapiens, UniProt Q16644)", "test": "enzyme activity, inhibitor", "conditions": "1 µM", "endpoint": "remaining activity", "result": "107%"}
{"Compound": "CN(C(=O)[C@H](Cc1ccccc1)NC(=O)[C@@H](NC(=O)OCc1ccccc1)C(C)(C)C)N(C#N)CCC(N)=O", "target": "CTSB", "test": "enzyme activity, inhibitor", "endpoint": "kon", "result": "7020 M⁻¹ s⁻¹"}
{"Compound": "CCOC(=O)c1ccc(OC(=O)CCCCCNC(=N)N)cc1", "target": "CTSB", "test": "enzyme activity, inhibitor", "conditions": "10 µM", "endpoint": "inhibition", "result": "0%"}
{"Compound": "Nc1ncc(-c2nc(N3CCOCC3)nc(N3CCOCC3)n2)c(C(F)F)n1", "target": "Mitogen-activated protein kinase 6 (MAPK6, Homo sapiens, UniProt Q16659)", "test": "binding, competition with immobilised ligand", "conditions": "10 µM", "endpoint": "remaining binding", "result": "88%"}
{"Compound": "CCN(CC)CCCC[C@H](NC(=O)[C@H](CC(C)C)NC(=O)[C@H](C)NC(=O)[C@H](Cc1ccccc1)NC(=O)c1ccc(C(C)(C)C)cc1)C(=O)N[C@@H](CO)C(=O)OC", "target": "Bromodomain-containing protein 7 (BRD7, Homo sapiens, UniProt Q9NPI1)", "test": "thermal stability, DSF", "conditions": "25 µM", "endpoint": "ΔTm", "result": "0.08 °C"}
{"Compound": "C[C@@H](O)[C@@H]1CN([C@H](Cc2ccc3ccccc3c2)CN2CCC[C@H]2CN2CCNC[C@@H]2Cc2ccc3ccccc3c2)CCN1CCc1ccc(Cl)c(Cl)c1", "target": "Oprd1", "test": "ligand displacement, radioligand", "conditions": "0.5 µM, 2 h, pH 7.5, cell membranes", "endpoint": "remaining binding", "result": "105%"}
{"Compound": "CC(C)N1CCC[C@H]1CNC(=O)c1cn(C2CCCC2)c(=O)c2c1c1ccccc1n2C", "target": "Platelet-activating factor receptor (PTAFR, Homo sapiens, UniProt P25105)", "test": "ligand displacement, radioligand", "conditions": "10 µM", "endpoint": "inhibition", "result": "7%"}
{"Compound": "C#Cc1n[nH]c2c(-c3cn([C@@H](C)c4ccccc4)c(=O)[nH]c3=O)cc(F)cc12", "target": "Mitogen-activated protein kinase kinase kinase kinase 1 (MAP4K1, Homo sapiens, UniProt Q92918)", "test": "enzyme activity, inhibitor", "conditions": "0.1 µM", "endpoint": "inhibition", "result": "2.7%"}
{"Compound": "CC(C)C[C@H](NC(=O)[C@H]1O[C@@H]1C(=O)O)C(=O)NCCCCN=C(N)N", "target": "CTSB", "test": "enzyme activity, inhibitor", "conditions": "50 nM", "endpoint": "inhibition", "result": "97%"}
{"Compound": "CCCC[C@H]1CNCCN1C[C@@H]1CCCN1C[C@@H](Cc1ccc2ccccc2c1)N1CCN(CCC23CC4CC(CC(C4)C2)C3)[C@H]([C@@H](C)O)C1", "target": "Oprd1", "test": "ligand displacement, radioligand", "conditions": "0.5 µM, 2 h, pH 7.5, cell membranes", "endpoint": "remaining binding", "result": "87.3%"}
{"Compound": "CN1CCN(c2ccc(Nc3nccc(-c4ccccc4)n3)cc2C(F)(F)F)CC1", "target": "Cyclin-dependent kinase 2 homolog (CRK2, Plasmodium falciparum, UniProt P61075)", "test": "cell-free assay", "conditions": "10 µM", "endpoint": "remaining signal", "result": "100%"}
{"Compound": "C#Cc1n[nH]c2c(-c3cn(C(C)c4ccccn4)c(=O)[nH]c3=O)cc(F)cc12 (stereo not shown)", "target": "Cyclin-dependent kinase 8, with cyclin C (CDK8, Homo sapiens, UniProt P49336)", "test": "enzyme activity, inhibitor", "conditions": "1 µM", "endpoint": "inhibition", "result": "6.2%"}
{"Compound": "Cc1nn(C)cc1-c1nc2c(N3CCN(Cc4ccc(Cl)cc4)CC3)c(Cl)cnc2[nH]1", "target": "Myosin light chain kinase family member 4 (MYLK4, Homo sapiens, UniProt Q86YV6)", "test": "binding, competition with immobilised ligand", "conditions": "1 µM", "endpoint": "remaining binding", "result": "94%"}
{"Compound": "CC[C@@H](C)[C@@H]1CN([C@@H](CC2CCCCC2)CN2CCC[C@H]2CN2CCNC[C@@H]2CO)CCN1CCc1ccc(Cl)c(Cl)c1", "target": "Oprd1", "test": "ligand displacement, radioligand", "conditions": "0.5 µM, 2 h, pH 7.5, cell membranes", "endpoint": "remaining binding", "result": "94%"}
{"Compound": "COc1ncccc1-c1cnn2ccc(N3CCN(C(=O)OC(C)C)CC3)nc12", "target": "Serine/threonine-protein kinase TNNI3K (TNNI3K, Homo sapiens, UniProt Q59H18)", "test": "binding, competition with immobilised ligand", "conditions": "1 µM", "endpoint": "remaining binding", "result": "60%"}
